Measurements reported in ChEMBL document CHEMBL3797160, “Discovery of novel diaryl urea derivatives bearing a triazole moiety as potential antitumor agents” (Eur J Med Chem, 2016).

System: HT-29
Experiment: Induction of apoptosis in human HT-29 cells assessed as necrotic cells at 1 uM after 48 hrs by annexin V/propidium iodide staining based flow cytometric analysis (reference value: 3.66 %)
Type: functional
Conditions: not given

Structure (SMILES)	Activity
CCN(CC)CCn1cnnc1-c1cc(Oc2ccc(NC(=O)Nc3ccc(Cl)c(C(F)(F)F)c3)cc2F)ccn1	7.44%

System: HT-29
Experiment: Induction of apoptosis in human HT-29 cells assessed as late apoptotic cells at 1 uM after 48 hrs by annexin V/propidium iodide staining based flow cytometric analysis (reference value: 2.49 %)
Type: functional
Conditions: not given

Structure (SMILES)	Activity
CCN(CC)CCn1cnnc1-c1cc(Oc2ccc(NC(=O)Nc3ccc(Cl)c(C(F)(F)F)c3)cc2F)ccn1	8.34%

System: HT-29
Experiment: Induction of apoptosis in human HT-29 cells assessed as early apoptotic cells at 1 uM after 48 hrs by annexin V/propidium iodide staining based flow cytometric analysis (reference value: 1.72 %)
Type: functional
Conditions: not given

Structure (SMILES)	Activity
CCN(CC)CCn1cnnc1-c1cc(Oc2ccc(NC(=O)Nc3ccc(Cl)c(C(F)(F)F)c3)cc2F)ccn1	3.92%

System: HT-29
Experiment: Antiproliferative activity against human HT-29 cells after 72 hrs by MTT assay
Type: functional, cell-based
Conditions: HT-29, 72 h
Outline: (§1)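 MTT assay. Cells grown in MEM with 10% FBS. About 4 × 10³ cells per well were plated and left 24 h at 37 °C in 5% CO₂. Compounds were then added for a further 72 h. MTT was added to a final 5 µg/mL for 4 h at 37 °C. Formazan was dissolved in DMSO and read at 492 nm against a 630 nm reference. Each line was tested three times, and IC50 is the average of at least three determinations.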

Structure (SMILES)	IC50
CCN(CC)CCn1cnnc1-c1cc(Oc2ccc(NC(=O)Nc3ccc(Cl)cc3Cl)cc2F)ccn1	3.59 µM
CN(C)CCn1cnnc1-c1cc(Oc2ccc(NC(=O)Nc3ccccc3C(F)(F)F)cc2F)ccn1	5.86 µM
O=C(Nc1ccc(Oc2ccnc(-c3nncn3CCCN3CCOCC3)c2)c(F)c1)Nc1ccc(Cl)c(C(F)(F)F)c1	2.86 µM
CN(C)CCn1cnnc1-c1cc(Oc2ccc(NC(=O)Nc3ccc(F)c(F)c3)cc2F)ccn1	3.62 µM

The next compounds have a lower IC50 than those just listed; values first:

IC50	Structure (SMILES)
0.98 µM	CN(C)CCCn1cnnc1-c1cc(Oc2ccc(NC(=O)Nc3cccc(C(F)(F)F)c3)cc2F)ccn1
0.9 µM	CCN(CC)CCn1cnnc1-c1cc(Oc2ccc(NC(=O)Nc3ccc(Cl)c(C(F)(F)F)c3)cc2F)ccn1
0.5 µM	CCN(CC)CCn1cnnc1-c1cc(Oc2ccc(NC(=O)Nc3ccc(F)c(Cl)c3)cc2F)ccn1

System: not listed separately
Experiment: Antiproliferative activity against human H460 cells after 72 hrs by MTT assay
Type: functional, cell-based
Conditions: NCI-H460, 72 h
Outline: as §1

Structure (SMILES)	IC50
CCN(CC)CCn1cnnc1-c1cc(Oc2ccc(NC(=O)Nc3ccc(Cl)c(C(F)(F)F)c3)cc2F)ccn1	0.85 µM
CN(C)CCCn1cnnc1-c1cc(Oc2ccc(NC(=O)Nc3cccc(C(F)(F)F)c3)cc2F)ccn1	1.79 µM
CCN(CC)CCn1cnnc1-c1cc(Oc2ccc(NC(=O)Nc3ccc(Cl)cc3Cl)cc2F)ccn1	5.38 µM
CN(C)CCn1cnnc1-c1cc(Oc2ccc(NC(=O)Nc3ccccc3C(F)(F)F)cc2F)ccn1	> 50 µM
O=C(Nc1ccc(Oc2ccnc(-c3nncn3CCCN3CCOCC3)c2)c(F)c1)Nc1ccc(Cl)c(C(F)(F)F)c1	3.23 µM
CN(C)CCn1cnnc1-c1cc(Oc2ccc(NC(=O)Nc3ccc(F)c(F)c3)cc2F)ccn1	9.05 µM
CCN(CC)CCn1cnnc1-c1cc(Oc2ccc(NC(=O)Nc3ccc(F)c(Cl)c3)cc2F)ccn1	7.39 µM

System: MDA-MB-231
Experiment: Antiproliferative activity against human MDA-MB-231 cells after 72 hrs by MTT assay
Type: functional, cell-based
Conditions: MDA-MB-231, 72 h
Outline: as §1

Structure (SMILES)	IC50
CCN(CC)CCn1cnnc1-c1cc(Oc2ccc(NC(=O)Nc3ccc(Cl)cc3Cl)cc2F)ccn1	1.79 µM
CN(C)CCn1cnnc1-c1cc(Oc2ccc(NC(=O)Nc3ccccc3C(F)(F)F)cc2F)ccn1	> 50 µM
O=C(Nc1ccc(Oc2ccnc(-c3nncn3CCCN3CCOCC3)c2)c(F)c1)Nc1ccc(Cl)c(C(F)(F)F)c1	8.28 µM
CN(C)CCn1cnnc1-c1cc(Oc2ccc(NC(=O)Nc3ccc(F)c(F)c3)cc2F)ccn1	> 50 µM

Now from value to compound:

IC50	Structure (SMILES)
13.3 µM	CN(C)CCCn1cnnc1-c1cc(Oc2ccc(NC(=O)Nc3cccc(C(F)(F)F)c3)cc2F)ccn1
1.54 µM	CCN(CC)CCn1cnnc1-c1cc(Oc2ccc(NC(=O)Nc3ccc(Cl)c(C(F)(F)F)c3)cc2F)ccn1
34 µM	CCN(CC)CCn1cnnc1-c1cc(Oc2ccc(NC(=O)Nc3ccc(F)c(Cl)c3)cc2F)ccn1

System: not listed separately
Experiment: Cytotoxicity against human WI38 cells after 72 hrs by MTT assay
Type: cell-based
Conditions: WI-38, 72 h
Outline: as §1

Structure (SMILES)	IC50
CCN(CC)CCn1cnnc1-c1cc(Oc2ccc(NC(=O)Nc3ccc(Cl)c(C(F)(F)F)c3)cc2F)ccn1	6.73 µM
CN(C)CCCn1cnnc1-c1cc(Oc2ccc(NC(=O)Nc3cccc(C(F)(F)F)c3)cc2F)ccn1	11.6 µM
CCN(CC)CCn1cnnc1-c1cc(Oc2ccc(NC(=O)Nc3ccc(Cl)cc3Cl)cc2F)ccn1	4.28 µM
CN(C)CCn1cnnc1-c1cc(Oc2ccc(NC(=O)Nc3ccccc3C(F)(F)F)cc2F)ccn1	> 50 µM
O=C(Nc1ccc(Oc2ccnc(-c3nncn3CCCN3CCOCC3)c2)c(F)c1)Nc1ccc(Cl)c(C(F)(F)F)c1	9.65 µM
CN(C)CCn1cnnc1-c1cc(Oc2ccc(NC(=O)Nc3ccc(F)c(F)c3)cc2F)ccn1	> 50 µM
CCN(CC)CCn1cnnc1-c1cc(Oc2ccc(NC(=O)Nc3ccc(F)c(Cl)c3)cc2F)ccn1	28.7 µM

Molecular target: Mast/stem cell growth factor receptor Kit (Homo sapiens) (UniProt P10721)
Sequence (P10721 whole entry): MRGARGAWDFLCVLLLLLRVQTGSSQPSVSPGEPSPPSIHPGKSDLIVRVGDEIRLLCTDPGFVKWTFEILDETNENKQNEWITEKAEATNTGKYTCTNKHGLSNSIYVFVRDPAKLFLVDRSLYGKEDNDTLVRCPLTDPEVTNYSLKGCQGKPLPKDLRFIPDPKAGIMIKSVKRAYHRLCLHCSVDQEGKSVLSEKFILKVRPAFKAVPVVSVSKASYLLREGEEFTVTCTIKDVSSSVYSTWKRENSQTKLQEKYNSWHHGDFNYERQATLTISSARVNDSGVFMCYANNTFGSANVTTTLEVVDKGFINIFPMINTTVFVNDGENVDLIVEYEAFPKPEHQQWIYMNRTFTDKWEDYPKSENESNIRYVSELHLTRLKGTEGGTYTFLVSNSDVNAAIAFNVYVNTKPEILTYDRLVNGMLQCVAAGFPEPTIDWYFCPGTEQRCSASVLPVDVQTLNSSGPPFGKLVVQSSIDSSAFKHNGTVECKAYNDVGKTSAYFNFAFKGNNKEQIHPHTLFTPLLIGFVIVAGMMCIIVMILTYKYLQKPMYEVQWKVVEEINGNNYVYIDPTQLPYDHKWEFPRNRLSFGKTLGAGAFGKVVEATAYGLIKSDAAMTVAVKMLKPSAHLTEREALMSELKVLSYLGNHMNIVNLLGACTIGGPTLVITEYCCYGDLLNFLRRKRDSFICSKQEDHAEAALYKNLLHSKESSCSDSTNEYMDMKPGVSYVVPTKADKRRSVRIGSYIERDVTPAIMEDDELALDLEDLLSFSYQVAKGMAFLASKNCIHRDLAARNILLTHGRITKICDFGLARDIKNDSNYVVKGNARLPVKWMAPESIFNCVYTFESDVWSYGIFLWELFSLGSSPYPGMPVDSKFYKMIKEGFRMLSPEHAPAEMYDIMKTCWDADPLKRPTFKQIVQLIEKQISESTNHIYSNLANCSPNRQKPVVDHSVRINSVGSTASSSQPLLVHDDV
Experiment: Inhibition of c-KIT (unknown origin) at 10 uM after 1 hr by mobility shift assay
Conditions: not given
Outline: (§2)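 Mobility shift kinase assay. Compounds were diluted in DMSO and then in kinase buffer, and tested in duplicate wells with enzyme and peptide substrate. Incubation was 1 h at 28 °C before stop buffer was added.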

Structure (SMILES)	inhibition
CN(C)CCn1cnnc1-c1cc(Oc2ccc(NC(=O)Nc3ccccc3C(F)(F)F)cc2F)ccn1	22.7%
O=C(Nc1ccc(Oc2ccnc(-c3nncn3CCCN3CCOCC3)c2)c(F)c1)Nc1ccc(Cl)c(C(F)(F)F)c1	56.7%
CN(C)CCn1cnnc1-c1cc(Oc2ccc(NC(=O)Nc3ccc(F)c(F)c3)cc2F)ccn1	3.9%

Results, then the compound that gave them:

inhibition	Structure (SMILES)
69.9%	CN(C)CCCn1cnnc1-c1cc(Oc2ccc(NC(=O)Nc3cccc(C(F)(F)F)c3)cc2F)ccn1
79.9%	CCN(CC)CCn1cnnc1-c1cc(Oc2ccc(NC(=O)Nc3ccc(Cl)c(C(F)(F)F)c3)cc2F)ccn1
40.4%	CCN(CC)CCn1cnnc1-c1cc(Oc2ccc(NC(=O)Nc3ccc(F)c(Cl)c3)cc2F)ccn1

Molecular target: Proto-oncogene tyrosine-protein kinase receptor Ret (Homo sapiens) (UniProt P07949)
Sequence (P07949 whole entry): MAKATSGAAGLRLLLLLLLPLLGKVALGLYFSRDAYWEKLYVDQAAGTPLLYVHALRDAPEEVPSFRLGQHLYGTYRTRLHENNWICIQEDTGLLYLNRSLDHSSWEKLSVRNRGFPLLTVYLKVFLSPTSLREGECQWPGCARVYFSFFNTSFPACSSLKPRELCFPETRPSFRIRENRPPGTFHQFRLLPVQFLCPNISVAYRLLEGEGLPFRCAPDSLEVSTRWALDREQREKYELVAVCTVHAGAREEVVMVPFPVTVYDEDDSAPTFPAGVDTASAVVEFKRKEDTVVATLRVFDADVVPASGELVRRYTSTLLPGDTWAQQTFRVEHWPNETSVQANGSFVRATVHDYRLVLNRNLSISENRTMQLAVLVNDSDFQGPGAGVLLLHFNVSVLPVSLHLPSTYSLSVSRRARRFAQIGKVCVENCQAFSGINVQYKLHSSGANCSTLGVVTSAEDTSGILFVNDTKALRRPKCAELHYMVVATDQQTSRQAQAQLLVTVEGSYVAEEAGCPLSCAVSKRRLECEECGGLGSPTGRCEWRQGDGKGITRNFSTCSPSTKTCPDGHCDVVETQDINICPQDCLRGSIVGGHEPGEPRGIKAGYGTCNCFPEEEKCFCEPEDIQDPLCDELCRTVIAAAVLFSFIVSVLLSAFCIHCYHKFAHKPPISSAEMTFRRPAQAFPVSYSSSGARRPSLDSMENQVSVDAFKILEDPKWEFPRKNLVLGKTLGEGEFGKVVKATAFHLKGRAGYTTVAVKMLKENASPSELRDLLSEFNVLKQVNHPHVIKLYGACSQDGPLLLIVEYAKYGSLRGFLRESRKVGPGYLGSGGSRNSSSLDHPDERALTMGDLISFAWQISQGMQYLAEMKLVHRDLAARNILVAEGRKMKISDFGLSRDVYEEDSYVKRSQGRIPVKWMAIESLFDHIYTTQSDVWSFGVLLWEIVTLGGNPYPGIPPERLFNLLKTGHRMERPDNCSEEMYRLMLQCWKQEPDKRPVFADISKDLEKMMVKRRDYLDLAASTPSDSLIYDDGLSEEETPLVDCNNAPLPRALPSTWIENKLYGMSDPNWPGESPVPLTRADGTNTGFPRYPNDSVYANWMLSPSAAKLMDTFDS
Experiment: Inhibition of RET (unknown origin) at 10 uM after 1 hr by mobility shift assay
Conditions: not given
Outline: as §2

Structure (SMILES)	inhibition
CN(C)CCn1cnnc1-c1cc(Oc2ccc(NC(=O)Nc3ccccc3C(F)(F)F)cc2F)ccn1	43%
O=C(Nc1ccc(Oc2ccnc(-c3nncn3CCCN3CCOCC3)c2)c(F)c1)Nc1ccc(Cl)c(C(F)(F)F)c1	42.3%
CN(C)CCn1cnnc1-c1cc(Oc2ccc(NC(=O)Nc3ccc(F)c(F)c3)cc2F)ccn1	17.6%

Other lines, results leading:

inhibition	Structure (SMILES)
85.6%	CN(C)CCCn1cnnc1-c1cc(Oc2ccc(NC(=O)Nc3cccc(C(F)(F)F)c3)cc2F)ccn1
84.4%	CCN(CC)CCn1cnnc1-c1cc(Oc2ccc(NC(=O)Nc3ccc(Cl)c(C(F)(F)F)c3)cc2F)ccn1
1.9%	CCN(CC)CCn1cnnc1-c1cc(Oc2ccc(NC(=O)Nc3ccc(F)c(Cl)c3)cc2F)ccn1

Molecular target: Receptor-type tyrosine-protein kinase FLT3 (Homo sapiens) (UniProt P36888)
Sequence (P36888 whole entry): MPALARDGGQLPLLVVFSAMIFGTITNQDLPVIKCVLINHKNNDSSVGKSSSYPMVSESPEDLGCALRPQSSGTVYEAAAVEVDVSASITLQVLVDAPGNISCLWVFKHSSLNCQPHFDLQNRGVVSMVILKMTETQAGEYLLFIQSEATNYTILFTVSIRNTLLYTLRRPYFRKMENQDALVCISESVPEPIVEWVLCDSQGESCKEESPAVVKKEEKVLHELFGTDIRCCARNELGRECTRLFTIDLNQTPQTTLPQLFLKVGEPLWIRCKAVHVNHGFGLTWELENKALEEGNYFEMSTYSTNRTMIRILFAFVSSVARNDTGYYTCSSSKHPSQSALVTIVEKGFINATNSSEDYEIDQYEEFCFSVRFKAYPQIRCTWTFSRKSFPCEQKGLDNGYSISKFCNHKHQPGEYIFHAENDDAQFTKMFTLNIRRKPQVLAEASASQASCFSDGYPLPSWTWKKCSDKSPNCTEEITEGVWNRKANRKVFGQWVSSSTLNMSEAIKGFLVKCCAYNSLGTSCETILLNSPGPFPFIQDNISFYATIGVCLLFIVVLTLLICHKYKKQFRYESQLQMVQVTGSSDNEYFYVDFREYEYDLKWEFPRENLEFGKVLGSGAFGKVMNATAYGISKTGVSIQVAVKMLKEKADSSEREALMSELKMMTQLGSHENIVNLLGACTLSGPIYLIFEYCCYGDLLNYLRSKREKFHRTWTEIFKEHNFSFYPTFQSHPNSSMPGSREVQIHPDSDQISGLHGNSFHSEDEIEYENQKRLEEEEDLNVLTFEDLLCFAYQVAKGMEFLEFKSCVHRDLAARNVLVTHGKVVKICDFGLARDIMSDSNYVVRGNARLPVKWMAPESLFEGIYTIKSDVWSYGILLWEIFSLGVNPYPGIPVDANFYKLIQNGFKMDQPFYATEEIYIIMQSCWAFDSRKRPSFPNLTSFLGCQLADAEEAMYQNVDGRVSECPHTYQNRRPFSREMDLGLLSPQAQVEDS
Experiment: Inhibition of FLT3 (unknown origin) at 10 uM after 1 hr by mobility shift assay
Conditions: not given
Outline: as §2

Structure (SMILES)	inhibition
CN(C)CCn1cnnc1-c1cc(Oc2ccc(NC(=O)Nc3ccccc3C(F)(F)F)cc2F)ccn1	17.6%
O=C(Nc1ccc(Oc2ccnc(-c3nncn3CCCN3CCOCC3)c2)c(F)c1)Nc1ccc(Cl)c(C(F)(F)F)c1	38.5%
CN(C)CCn1cnnc1-c1cc(Oc2ccc(NC(=O)Nc3ccc(F)c(F)c3)cc2F)ccn1	13.5%

The next lines start with the values.

inhibition	Structure (SMILES)
69.2%	CN(C)CCCn1cnnc1-c1cc(Oc2ccc(NC(=O)Nc3cccc(C(F)(F)F)c3)cc2F)ccn1
84.9%	CCN(CC)CCn1cnnc1-c1cc(Oc2ccc(NC(=O)Nc3ccc(Cl)c(C(F)(F)F)c3)cc2F)ccn1
59.6%	CCN(CC)CCn1cnnc1-c1cc(Oc2ccc(NC(=O)Nc3ccc(F)c(Cl)c3)cc2F)ccn1

System: HT-29
Experiment: Induction of apoptosis in human HT-29 cells after 48 hrs by annexin V/propidium iodide staining based flow cytometric analysis
Type: functional, cell-based
Conditions: not given

Structure (SMILES)	Activity
CCN(CC)CCn1cnnc1-c1cc(Oc2ccc(NC(=O)Nc3ccc(Cl)c(C(F)(F)F)c3)cc2F)ccn1	Dose-dependent effect

System: HT-29
Experiment: Induction of apoptosis in human HT-29 cells assessed as viable cells at 1 uM after 48 hrs by annexin V/propidium iodide staining based flow cytometric analysis (reference value: 92.1 %)
Type: functional
Conditions: HT-29, 48 h, read-out: Activity

Structure (SMILES)	viability at 1 µM
CCN(CC)CCn1cnnc1-c1cc(Oc2ccc(NC(=O)Nc3ccc(Cl)c(C(F)(F)F)c3)cc2F)ccn1	80.3%

System: HT-29
Experiment: Induction of apoptosis in human HT-29 cells assessed as viable cells 2 uM after 48 hrs by annexin V/propidium iodide staining based flow cytometric analysis (reference value: 92.1 %)
Type: functional
Conditions: not given

Structure (SMILES)	Activity
CCN(CC)CCn1cnnc1-c1cc(Oc2ccc(NC(=O)Nc3ccc(Cl)c(C(F)(F)F)c3)cc2F)ccn1	66.4%

System: HT-29
Experiment: Induction of apoptosis in human HT-29 cells assessed as early apoptotic cells at 2 uM after 48 hrs by annexin V/propidium iodide staining based flow cytometric analysis (reference value: 1.72 %)
Type: functional
Conditions: not given

Structure (SMILES)	Activity
CCN(CC)CCn1cnnc1-c1cc(Oc2ccc(NC(=O)Nc3ccc(Cl)c(C(F)(F)F)c3)cc2F)ccn1	14.4%

System: HT-29
Experiment: Induction of apoptosis in human HT-29 cells assessed as late apoptotic cells at 2 uM after 48 hrs by annexin V/propidium iodide staining based flow cytometric analysis (reference value: 2.49 %)
Type: functional
Conditions: not given

Structure (SMILES)	Activity
CCN(CC)CCn1cnnc1-c1cc(Oc2ccc(NC(=O)Nc3ccc(Cl)c(C(F)(F)F)c3)cc2F)ccn1	13.2%

System: HT-29
Experiment: Induction of apoptosis in human HT-29 cells assessed as necrotic cells at 2 uM after 48 hrs by annexin V/propidium iodide staining based flow cytometric analysis (reference value: 3.66 %)
Type: functional
Conditions: not given

Structure (SMILES)	Activity
CCN(CC)CCn1cnnc1-c1cc(Oc2ccc(NC(=O)Nc3ccc(Cl)c(C(F)(F)F)c3)cc2F)ccn1	6.03%

System: HT-29
Experiment: Induction of apoptosis in human HT-29 cells assessed as viable cells 5 uM after 48 hrs by annexin V/propidium iodide staining based flow cytometric analysis (reference value: 92.1 %)
Type: functional
Conditions: not given

Structure (SMILES)	Activity
CCN(CC)CCn1cnnc1-c1cc(Oc2ccc(NC(=O)Nc3ccc(Cl)c(C(F)(F)F)c3)cc2F)ccn1	43.3%

System: HT-29
Experiment: Induction of apoptosis in human HT-29 cells assessed as early apoptotic cells at 5 uM after 48 hrs by annexin V/propidium iodide staining based flow cytometric analysis (reference value: 1.72 %)
Type: functional
Conditions: not given

Structure (SMILES)	Activity
CCN(CC)CCn1cnnc1-c1cc(Oc2ccc(NC(=O)Nc3ccc(Cl)c(C(F)(F)F)c3)cc2F)ccn1	10.6%

System: HT-29
Experiment: Induction of apoptosis in human HT-29 cells assessed as late apoptotic cells at 5 uM after 48 hrs by annexin V/propidium iodide staining based flow cytometric analysis (reference value: 2.49 %)
Type: functional
Conditions: not given

Structure (SMILES)	Activity
CCN(CC)CCn1cnnc1-c1cc(Oc2ccc(NC(=O)Nc3ccc(Cl)c(C(F)(F)F)c3)cc2F)ccn1	37.5%

System: HT-29
Experiment: Induction of apoptosis in human HT-29 cells assessed as necrotic cells at 5 uM after 48 hrs by annexin V/propidium iodide staining based flow cytometric analysis (reference value: 3.66 %)
Type: functional
Conditions: not given

Structure (SMILES)	Activity
CCN(CC)CCn1cnnc1-c1cc(Oc2ccc(NC(=O)Nc3ccc(Cl)c(C(F)(F)F)c3)cc2F)ccn1	8.59%

Molecular target: Vascular endothelial growth factor receptor 2 (Homo sapiens) (UniProt P35968);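 further: kinase activity read out by mobility shift assay after 1 h of incubation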
Sequence (P35968 whole entry): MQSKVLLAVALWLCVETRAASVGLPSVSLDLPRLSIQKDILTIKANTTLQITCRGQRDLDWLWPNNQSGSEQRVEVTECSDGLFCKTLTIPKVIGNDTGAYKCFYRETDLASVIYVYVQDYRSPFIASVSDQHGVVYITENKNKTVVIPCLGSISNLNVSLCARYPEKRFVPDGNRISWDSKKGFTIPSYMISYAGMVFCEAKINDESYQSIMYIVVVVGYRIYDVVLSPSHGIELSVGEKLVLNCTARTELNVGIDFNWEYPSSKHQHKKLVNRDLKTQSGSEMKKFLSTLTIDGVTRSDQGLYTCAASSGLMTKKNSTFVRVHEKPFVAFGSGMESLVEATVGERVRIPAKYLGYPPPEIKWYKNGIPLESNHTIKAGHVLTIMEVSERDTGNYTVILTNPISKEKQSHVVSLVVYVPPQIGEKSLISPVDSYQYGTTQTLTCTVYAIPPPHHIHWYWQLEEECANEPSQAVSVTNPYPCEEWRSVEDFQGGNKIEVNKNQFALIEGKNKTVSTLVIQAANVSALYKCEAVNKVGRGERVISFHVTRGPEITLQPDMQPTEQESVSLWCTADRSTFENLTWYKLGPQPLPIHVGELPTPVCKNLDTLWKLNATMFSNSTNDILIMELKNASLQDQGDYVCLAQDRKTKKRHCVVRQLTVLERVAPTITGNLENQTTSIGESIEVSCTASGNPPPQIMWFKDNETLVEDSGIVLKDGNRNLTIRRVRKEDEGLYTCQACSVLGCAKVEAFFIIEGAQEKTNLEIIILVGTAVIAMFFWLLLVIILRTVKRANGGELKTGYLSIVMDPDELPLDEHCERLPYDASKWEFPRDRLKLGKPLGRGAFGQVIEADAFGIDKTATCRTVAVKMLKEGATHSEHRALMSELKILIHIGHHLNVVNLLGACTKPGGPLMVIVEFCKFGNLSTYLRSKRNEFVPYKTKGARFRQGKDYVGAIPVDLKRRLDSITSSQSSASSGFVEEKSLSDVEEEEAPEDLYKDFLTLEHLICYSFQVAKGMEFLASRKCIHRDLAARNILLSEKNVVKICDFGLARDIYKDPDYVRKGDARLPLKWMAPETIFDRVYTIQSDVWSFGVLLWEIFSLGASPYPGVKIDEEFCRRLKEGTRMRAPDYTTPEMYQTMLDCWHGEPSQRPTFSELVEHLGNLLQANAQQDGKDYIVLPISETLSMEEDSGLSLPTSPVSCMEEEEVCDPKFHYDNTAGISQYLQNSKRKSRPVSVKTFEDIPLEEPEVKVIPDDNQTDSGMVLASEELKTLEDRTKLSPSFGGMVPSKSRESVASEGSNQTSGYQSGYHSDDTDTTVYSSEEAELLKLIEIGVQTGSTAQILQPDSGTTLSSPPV
Conditions: at 10 µM

Structure (SMILES)	inhibition
CN(C)CCn1cnnc1-c1cc(Oc2ccc(NC(=O)Nc3ccccc3C(F)(F)F)cc2F)ccn1	2.2%
O=C(Nc1ccc(Oc2ccnc(-c3nncn3CCCN3CCOCC3)c2)c(F)c1)Nc1ccc(Cl)c(C(F)(F)F)c1	0%

The next lines start with the values.

inhibition	Structure (SMILES)
62.8%	CN(C)CCCn1cnnc1-c1cc(Oc2ccc(NC(=O)Nc3cccc(C(F)(F)F)c3)cc2F)ccn1
10%	CCN(CC)CCn1cnnc1-c1cc(Oc2ccc(NC(=O)Nc3ccc(Cl)c(C(F)(F)F)c3)cc2F)ccn1
2.7%	CCN(CC)CCn1cnnc1-c1cc(Oc2ccc(NC(=O)Nc3ccc(F)c(Cl)c3)cc2F)ccn1
